Here are results for one compound from ChEMBL document CHEMBL3112420, “Discovery of 8-cyclopentyl-2-[4-(4-methyl-piperazin-1-yl)-phenylamino]-7-oxo-7,8-dihydro-pyrido[2,3-d]pyrimidine-6-carbonitrile (7x) as a potent inhibitor of cyclin-dependent kinase 4 (CDK4) and AMPK-related kinase 5 (ARK5)” (J Med Chem, 2014).

In assay [1] the target is Macrophage colony-stimulating factor 1 receptor (Homo sapiens, UniProt P07333). The assay can be described thus: Inhibition of FMS (unknown origin).
The subject of assay [2] is MCF7. The assay can be described thus: Cell cycle arrest in human MCF7 cells assessed as accumulation at sub-G1 phase at 0.5 to 1 uM after 48 hrs by propidium iodide staining-based flow cytometric analysis. The class given is functional. Background: A flow cytometer gives signals particle by particle.
A short description of assay [3]: Cytotoxicity against human U87 cells after 96 hrs by Cell-Titer Blue assay. The format is functional, U-87MG ATCC. The note with it: U-87 MG.
Assay [4] concerns the target Fibroblast growth factor receptor 1 (Homo sapiens, UniProt P11362). Nature of the assay: Inhibition of FGFR1 (unknown origin).
The test system of assay [5] is MDA-MB-231. The assay can be described thus: Antitumor activity against ip dosed human MDA-MB-231 cells xenografted in NCR nude mouse assessed as inhibition of tumor growth administered as […] on alternative days measured every 2 days up to 21 days. The format is functional, organism-based. The method, boiled down:
(§1)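 MDA-MB-231 cells orthotopically implanted into mammary fat pads of 6–8 week old female nude mice (n=11 per group). Dosing began when average tumour volume reached 100 mm3. Lactate salt in PBS or vehicle was given intraperitoneally every other day (Q2D). Tumour volumes and body weights were recorded every 2 days over 21 days; mean ± SEM.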
On the technique in general: In xenograft studies the graft and the host belong to different species.

Assay [6] has as its target CDK6/cyclin D1 (Homo sapiens, UniProt Q00534). Nature of the assay: Inhibition of CDK6/cyclinD1 (unknown origin). The format is protein-complex assay.
A short description of assay [7]: Cytotoxicity against human DLD1 cells after 96 hrs by Cell-Titer Blue assay. To be noted: DLD-1, 96 h. The class given is functional.
The subject of assay [8] is MDA-MB-231. Nature of the assay: Antitumor activity against human MDA-MB-231 cells xenografted in NCR nude mouse assessed as decrease in tumor weight at 50 mg/kg, ip […] administered on alternative days measured every 2 days up to 21 days. The arrangement: dose 50 mg/kg. The class given is functional, organism-based. In short, it runs like this:
as §1

Assay [9] has as its system MCF7. The assay can be described thus: Cell cycle arrest in human MCF7 cells assessed as accumulation at G1 phase at 0.5 to 1 uM after 24 hrs by propidium iodide staining-based flow cytometric analysis. The format is functional. In short, it runs like this:
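Cells plated at 1.0 × 10^6 per dish, then treated 24 h later with increasing concentrations for 24 h. Floating and adherent cells were pooled, PBS-washed and fixed in ice-cold 70% ethanol for at least 24 h. They were then stained with propidium iodide plus RNase A for 30 min at 37 °C. Percentage of cells in each phase was read by flow cytometry.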

Assay [10] can be described thus: Cytotoxicity against human SNU5 cells after 96 hrs by Cell-Titer Blue assay. The format is functional. The note with it: SNU-5, 96 h.
Assay [11] deals with MDA-MB-231. Nature of the assay: Cell cycle arrest in human MDA-MB-231 cells assessed as accumulation at sub-G1 phase at 0.5 to 1 uM after 48 hrs by propidium iodide staining-based flow cytometric analysis. The format is functional.
Assay [12] can be described thus: Cytotoxicity against human Capan1 cells after 96 hrs by Cell-Titer Blue assay. The class given is functional. The note with it: CAPAN-1, 96 h.
Assay [13] is described as follows: Cytotoxicity against human GRANTA-519 cells after 96 hrs by Cell-Titer Blue assay. The class given is functional. The note with it: Granta-519, 96 h.
Assay [14] has as its system SW480. Nature of the assay: Cytotoxicity against human SW480 cells after 96 hrs by Cell-Titer Blue assay. The format is functional. To be noted: SW480, 96 h.

Calls of active or inactive are those of the source. The calls are words filed in the database; no cut-off is given here.

Chain of Macrophage colony-stimulating factor 1 receptor (P07333 whole entry): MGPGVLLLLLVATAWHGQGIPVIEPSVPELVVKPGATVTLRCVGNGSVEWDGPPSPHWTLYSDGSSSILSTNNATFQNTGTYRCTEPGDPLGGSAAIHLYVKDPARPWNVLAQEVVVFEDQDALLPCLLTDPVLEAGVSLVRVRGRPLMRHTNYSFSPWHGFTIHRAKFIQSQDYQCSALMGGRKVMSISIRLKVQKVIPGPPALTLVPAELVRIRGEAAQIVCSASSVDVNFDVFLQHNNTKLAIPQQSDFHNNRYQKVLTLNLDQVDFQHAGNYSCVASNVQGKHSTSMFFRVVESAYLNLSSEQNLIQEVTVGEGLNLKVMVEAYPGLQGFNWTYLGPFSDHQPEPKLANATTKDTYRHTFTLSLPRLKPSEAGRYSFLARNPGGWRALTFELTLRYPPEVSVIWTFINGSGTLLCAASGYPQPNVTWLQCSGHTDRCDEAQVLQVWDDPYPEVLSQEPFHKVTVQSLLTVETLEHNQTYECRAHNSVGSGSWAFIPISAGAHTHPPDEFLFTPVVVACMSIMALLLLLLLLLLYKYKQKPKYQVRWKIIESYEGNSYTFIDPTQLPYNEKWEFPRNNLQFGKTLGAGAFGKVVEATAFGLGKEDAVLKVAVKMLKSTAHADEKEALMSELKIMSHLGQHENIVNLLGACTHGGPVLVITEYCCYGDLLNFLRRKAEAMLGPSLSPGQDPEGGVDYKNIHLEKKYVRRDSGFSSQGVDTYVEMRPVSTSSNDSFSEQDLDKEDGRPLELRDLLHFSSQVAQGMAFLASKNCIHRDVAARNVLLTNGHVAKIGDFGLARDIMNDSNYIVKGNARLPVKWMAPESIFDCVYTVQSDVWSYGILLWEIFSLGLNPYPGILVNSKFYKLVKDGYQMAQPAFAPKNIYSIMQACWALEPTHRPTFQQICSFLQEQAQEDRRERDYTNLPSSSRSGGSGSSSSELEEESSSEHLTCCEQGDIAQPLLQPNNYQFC
Chain of Fibroblast growth factor receptor 1 (P11362 whole entry): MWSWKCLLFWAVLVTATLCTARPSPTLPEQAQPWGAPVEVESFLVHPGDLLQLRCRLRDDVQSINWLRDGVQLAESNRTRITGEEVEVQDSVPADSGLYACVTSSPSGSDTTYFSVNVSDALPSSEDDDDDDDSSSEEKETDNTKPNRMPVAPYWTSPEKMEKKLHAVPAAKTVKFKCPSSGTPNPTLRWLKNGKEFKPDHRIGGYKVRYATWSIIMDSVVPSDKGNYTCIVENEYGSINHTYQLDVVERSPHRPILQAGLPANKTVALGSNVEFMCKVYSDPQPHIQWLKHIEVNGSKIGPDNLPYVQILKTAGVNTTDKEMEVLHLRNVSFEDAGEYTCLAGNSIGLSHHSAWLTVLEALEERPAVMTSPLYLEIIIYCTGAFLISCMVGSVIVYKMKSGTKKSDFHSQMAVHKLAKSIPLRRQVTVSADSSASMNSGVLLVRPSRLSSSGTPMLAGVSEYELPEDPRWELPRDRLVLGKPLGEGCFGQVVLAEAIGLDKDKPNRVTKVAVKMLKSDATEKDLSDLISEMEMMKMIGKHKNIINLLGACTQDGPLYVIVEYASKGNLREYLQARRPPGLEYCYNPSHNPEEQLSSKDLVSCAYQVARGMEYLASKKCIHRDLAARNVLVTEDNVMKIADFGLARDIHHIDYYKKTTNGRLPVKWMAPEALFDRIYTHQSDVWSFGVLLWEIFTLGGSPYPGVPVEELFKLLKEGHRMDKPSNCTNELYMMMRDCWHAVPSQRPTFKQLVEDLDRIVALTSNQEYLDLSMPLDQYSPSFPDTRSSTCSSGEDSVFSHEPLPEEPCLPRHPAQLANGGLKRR
Chain of CDK6/cyclin D1 (P24385 whole entry): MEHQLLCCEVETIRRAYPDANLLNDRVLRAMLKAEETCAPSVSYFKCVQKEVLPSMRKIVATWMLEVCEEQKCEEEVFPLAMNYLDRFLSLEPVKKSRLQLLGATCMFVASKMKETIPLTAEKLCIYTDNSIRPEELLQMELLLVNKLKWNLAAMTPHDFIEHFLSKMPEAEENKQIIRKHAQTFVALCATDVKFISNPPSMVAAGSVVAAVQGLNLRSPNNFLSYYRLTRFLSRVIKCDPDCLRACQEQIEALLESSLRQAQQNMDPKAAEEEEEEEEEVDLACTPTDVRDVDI
Chain of CDK6/cyclin D1 (Q00534 whole entry): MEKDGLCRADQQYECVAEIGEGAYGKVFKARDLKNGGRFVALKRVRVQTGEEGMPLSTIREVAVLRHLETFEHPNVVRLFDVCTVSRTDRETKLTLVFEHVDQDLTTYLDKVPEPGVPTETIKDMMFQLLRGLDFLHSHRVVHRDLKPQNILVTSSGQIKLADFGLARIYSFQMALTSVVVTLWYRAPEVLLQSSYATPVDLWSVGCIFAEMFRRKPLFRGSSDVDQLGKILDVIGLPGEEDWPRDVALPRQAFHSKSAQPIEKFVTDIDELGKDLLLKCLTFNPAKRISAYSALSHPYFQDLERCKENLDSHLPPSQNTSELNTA

As for `CN1CCN(c2ccc(Nc3ncc4cc(C#N)c(=O)n(C5CCCC5)c4n3)cc2)CC1` [NARAZACICLIB], the 50% inhibitory concentration (IC50) – broadly, the concentration needed to halve the response being measured – came out at 10 nM in assay [1], 26 nM in assay [4] and 9.82 nM in assay [6]. In addition, the result in assay [2], in assay [8], in assay [9] and in assay [11] was Active. Besides, the concentration for 50% growth inhibition (GI50) (commonly the concentration that inhibits growth by half) in assay [3] was 100 nM; in assay [7] it was 100 nM; in assay [10], 100 nM; in assay [12], 500 nM; in [13], 25 nM; in assay [14] it was 90 nM. For the same compound, the inhibition result in [5] is “Dose-dependent effect”.
